The values below come from ChEMBL document CHEMBL1154231, “Bioactive Nortriterpenoids from Schisandra grandiflora” (J Nat Prod, 2009).

Series [1] is described as follows: Cytotoxicity against human C8166 cells by MTT assay. Format: cell-based. In short, it runs like this: (§1)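 HIV-1-induced cytopathic effect inhibition in permanent human T-cell line C8166, giving EC50. Cytotoxicity to uninfected C8166 cells run in parallel by MTT, giving CC50. Selectivity index taken as CC50/EC50. AZT served as positive control.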
For orientation: Tetrazolium dyes change colour on reduction, which living cells bring about.

A short description of series [2]: Selectivity index, ratio of CC50 for human C8166 cells to EC50 for HIV1. Format: toxicity, cell-based. As to conditions: read-out: Ratio CC50/EC50. The method in brief: as §1
In a further series the test system is K562. Kind of series: Cytotoxicity against human K562 cells after 48 hrs by sulforhodamine B assay. As to conditions: K562, 48 h. Format: functional, cell-based. In general terms: In SRB staining, fixed cells bind dye roughly in proportion to their protein.
Series [3] deals with Human immunodeficiency virus 1. Put plainly: Antiviral activity against HIV1 infected in human C8166 cells assessed as inhibition of virus-induced cytopathic effect. In kind it is functional, organism-based. As to conditions: Human immunodeficiency virus 1, C8166. In short, it runs like this:
as §1

The test system of the next series is HepG2. Kind of series: Cytotoxicity against human HepG2 cells after 48 hrs by sulforhodamine B assay. In kind it is functional, cell-based. As to conditions: HepG2, 48 h.

Converted amounts (≈) assume the structure as drawn.

`Cc1cn([C@H]2C[C@H](N=[N+]=[N-])[C@@H](CO)O2)c(=O)[nH]c1=O` [ZIDOVUDINE]: the CC50 – broadly, the concentration giving 50% cytotoxicity – in series [1] is greater than 200 µg/mL.
As for `C[C@@H]1C(=O)[C@@]2(C)CC[C@]34C[C@]56OC(=O)C[C@H]5O[C@@](C)(CO)[C@@H]6C[C@@H]5O[C@@]53C(=O)[C@@]3(O[C@@]5(C[C@H](C)C(=O)O5)[C@@H]1[C@H]32)O4` [SCHIGRANDILACTONE B], the selectivity ratio in series [2] was 4. In addition, the 50% inhibitory concentration (IC50) (as a rule, the concentration needed to halve the response being measured) amounted to 3.19 µg/mL (≈ 5.71 µM) in the series on K562 and 0.2 µg/mL (≈ 0.358 µM) in the series with HepG2. For the same compound, the EC50 (commonly the midpoint of the concentration-response curve) in series [3] is 20.8 µg/mL (≈ 37.2 µM).
As to `C[C@@H]1C(=O)[C@@]2(C)CC[C@]34C[C@]56OC(=O)C[C@H]5O[C@@](C)(CO)[C@@H]6[C@@H](O)C[C@H]3C(=O)[C@]3(O4)O[C@@]4(C[C@H](C)C(=O)O4)[C@@H]1[C@H]32` [SCHIGRANDILACTONE C], the selectivity ratio in series [2] stood at 12.7. For the same compound, the EC50 in series [3] was 5.1 µg/mL (≈ 9.1 µM).
Regarding `C[C@@H]1C(=O)[C@@]2(C)CC[C@]34C[C@]56OC(=O)C[C@H]5O[C@@](C)(CO)[C@@H]6CC[C@@]3(O)C(=O)[C@@]3(O[C@@]5(C[C@H](C)C(=O)O5)[C@@H]1[C@H]32)O4` [SCHIGRANDILACTONE A], the selectivity ratio in series [2] worked out at 1.1. For the same compound, the IC50 with K562 turned out to be 0.13 µg/mL (≈ 0.232 µM); with HepG2 it was 0.19 µg/mL (≈ 0.339 µM). In addition, in series [3], the EC50 was 80.2 µg/mL (≈ 143 µM).
